Active and inactive are the calls of the source. The calls are words filed in the database; no cut-off is given here.
System: not listed separately
Experiment: Inhibition of recombinant Neisseria meningitidis N-terminal His6-tagged alanyl aminopeptidase M1 expressed in Escherichia coli BL21 cells using Ala-AMC as substrate preincubated for 30 to 60 mins followed by substrate addition measured for 15 mins by spectrofluorimetric analysis

Row | SMILES | Ki
1 | CNCC(N)P(=O)(O)O (stereo not drawn) | 29.6 µM
2 | CN(C)CCNCC(N)P(=O)(O)O (stereo not drawn) | 26 µM
3 | NCC(N)P(=O)(O)O (stereo not drawn) | 0.589 µM

Target: T1, Cytosol aminopeptidase (Sus scrofa, UniProt P28839)
T1 sequence (P28839 whole entry): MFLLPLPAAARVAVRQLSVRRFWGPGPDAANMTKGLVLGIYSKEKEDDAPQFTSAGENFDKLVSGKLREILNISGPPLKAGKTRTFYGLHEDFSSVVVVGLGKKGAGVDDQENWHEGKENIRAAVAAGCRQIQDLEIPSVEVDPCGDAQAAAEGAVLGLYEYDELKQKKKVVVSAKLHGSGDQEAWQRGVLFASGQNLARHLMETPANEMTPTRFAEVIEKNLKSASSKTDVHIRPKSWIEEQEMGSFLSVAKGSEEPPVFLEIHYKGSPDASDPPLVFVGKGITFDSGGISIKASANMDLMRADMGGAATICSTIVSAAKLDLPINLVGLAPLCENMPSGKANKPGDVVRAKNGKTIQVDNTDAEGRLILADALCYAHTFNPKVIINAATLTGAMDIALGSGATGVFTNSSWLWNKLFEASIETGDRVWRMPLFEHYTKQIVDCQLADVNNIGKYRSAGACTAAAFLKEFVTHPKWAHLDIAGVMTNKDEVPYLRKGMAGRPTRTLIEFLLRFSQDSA
Experiment: Inhibition of porcine kidney leucine aminopeptidase M17 using L-leucine p-nitro-anilide as substrate by spectrophotometric analysis

Row | SMILES | Ki
4 | NC(CN1CCCCC1)P(=O)(O)O (stereo not drawn) | 1410 µM
5 | CC(NCC(N)P(=O)(O)O)c1ccccc1 (stereo not drawn) | 600 µM
6 | NC(CNCc1ccccc1)P(=O)(O)O (stereo not drawn) | 350 µM

Target: T1, Cytosol aminopeptidase
Experiment: Inhibition of porcine kidney leucine aminopeptidase M17 using Leu-AMC as substrate preincubated for 30 to 60 mins followed by substrate addition measured for 15 mins by spectrofluorimetric analysis
Summary of the method: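 Inhibitor concentrations were tested up to 800 μM against the porcine kidney enzyme. Values are reported as inhibition constants (Ki).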

Row | SMILES | Ki
7 | Nc1ccc(CNCC(N)P(=O)(O)O)cc1 (stereo not drawn) | 7.02 µM
8 | COc1ccc(CNCC(N)P(=O)(O)O)cc1 (stereo not drawn) | 26.2 µM
9 | COc1ccc(CCNCC(N)P(=O)(O)O)cc1 (stereo not drawn) | 19.5 µM
10 | NCc1ccc(CNCC(N)P(=O)(O)O)cc1 (stereo not drawn) | 26.5 µM
11 | CC(C)CNCC(N)P(=O)(O)CC(Cc1ccccc1)C(=O)O (stereo not drawn) | 15.2 µM
12 | NC(CCC1CCCCC1)P(=O)(O)O (stereo not drawn) | 0.21 µM
13 | NC(CNC1CCCCCC1)P(=O)(O)CC(Cc1ccccc1)C(=O)O (stereo not drawn) | 23.8 µM
14 | CC(C)(C)c1ccc(CNCC(N)P(=O)(O)O)cc1 (stereo not drawn) | 71.1 µM
15 | NCCNCC(N)P(=O)(O)O (stereo not drawn) | 289 µM
16 | NCC(N)P(=O)(O)CC(Cc1ccccc1)C(=O)O (stereo not drawn) | 64.4 µM
17 | COc1ccc(CCNCC(N)P(=O)(O)CC(Cc2ccccc2)C(=O)O)cc1 (stereo not drawn) | 21.1 µM
18 | NC(CNCC1CCCO1)P(=O)(O)O (stereo not drawn) | 69.1 µM
19 | NC1CCCCC1NCC(N)P(=O)(O)O (stereo not drawn) | 240 µM
20 | CCCNCC(N)P(=O)(O)CC(Cc1ccccc1)C(=O)O (stereo not drawn) | 21 µM
21 | NC(CNC1CCCCCC1)P(=O)(O)O (stereo not drawn) | 20.8 µM
22 | NC(CNCCc1ccccc1)P(=O)(O)O (stereo not drawn) | 108 µM
23 | CN(C)CCNCC(N)P(=O)(O)O (stereo not drawn) | 72.6 µM
24 | NC(CNCC1CCNCC1)P(=O)(O)O (stereo not drawn) | 68.4 µM
25 | NC(CNCCN1CCNCC1)P(=O)(O)O (stereo not drawn) | 55.8 µM
26 | CCCCCCNCC(N)P(=O)(O)O (stereo not drawn) | 119 µM
27 | NC(CNC1CCCCC1)P(=O)(O)CC(Cc1ccccc1)C(=O)O (stereo not drawn) | 28.3 µM

Target: T2, Cytosol aminopeptidase (Sus scrofa) (UniProt P28839)
T2 sequence (whole entry): T1 sequence (P28839 whole entry)
Experiment: Inhibition of porcine kidney leucine aminopeptidase M17 using Leu-AMC as substrate up to 0.8 mM preincubated for 30 to 60 mins followed by substrate addition measured for 15 mins by spectrofluorimetric analysis

Row | SMILES | inhibition
28 | NC(CN1CCOCC1)P(=O)(O)O (stereo not drawn) | inactive
